The source made the active and inactive calls. The rule behind the calls is not given here.
Columns and labels:
[1] = target: T1, Estrogen receptor (Homo sapiens) (UniProt P03372); experiment: Displacement of ES2 ligand from human recombinant ERalpha relative to tamoxifen
T1 sequence (whole entry): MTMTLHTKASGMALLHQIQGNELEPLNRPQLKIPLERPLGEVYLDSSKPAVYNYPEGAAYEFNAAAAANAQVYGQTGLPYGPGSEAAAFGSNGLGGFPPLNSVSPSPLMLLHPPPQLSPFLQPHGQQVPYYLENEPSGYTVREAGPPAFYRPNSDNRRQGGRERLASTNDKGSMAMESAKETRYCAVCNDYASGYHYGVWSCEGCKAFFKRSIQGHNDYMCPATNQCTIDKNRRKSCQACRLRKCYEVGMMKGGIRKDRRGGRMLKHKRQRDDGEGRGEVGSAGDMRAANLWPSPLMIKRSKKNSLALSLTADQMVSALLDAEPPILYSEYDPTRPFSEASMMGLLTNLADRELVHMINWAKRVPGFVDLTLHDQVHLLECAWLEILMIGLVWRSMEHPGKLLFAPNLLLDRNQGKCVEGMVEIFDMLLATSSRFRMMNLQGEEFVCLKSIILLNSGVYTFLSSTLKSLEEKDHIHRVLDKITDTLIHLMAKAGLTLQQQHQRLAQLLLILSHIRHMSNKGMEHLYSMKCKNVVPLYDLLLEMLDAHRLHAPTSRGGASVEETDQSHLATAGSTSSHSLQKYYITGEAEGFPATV
Outline: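 Fluorescence polarization competition assay. Recombinant hERa (7 nM) was preincubated with fluorescent estrogenic probe ES2 (1 nM) in screening buffer, then combined with serial DMSO dilutions of test molecule. After 1 h at room temperature, polarization was read (ex 495 nm, em 535 nm).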

MCF7 [2] = experiment: Enhancement of growth of estrogen receptor positive MCF7 cells at 5 uM after 48 hrs by MTT assay relative to DMSO; format: functional, cell-based; conditions: Homo sapiens
Outline: (§1)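 Cells were seeded, left to attach for 24 h, then switched to phenol red-free DMEM with 5% charcoal-stripped FBS. After a further 24 h, compound was added at 5 µM in DMSO (final DMSO ≤0.1%) and incubated 48 h. Viability was read as absorbance at 570 nm by MTT-type kit and expressed relative to DMSO, mean of three determinations.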

[3] = target: T1, Estrogen receptor (Homo sapiens); experiment: Agonist activity at human recombinant ERalpha expressed in MCF7 cells assessed as ERE-driven transactivation at 2.5 uM by luciferase reporter assay relative to DMSO; format: functional, cell-based
Outline: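 MCF-7 cells in phenol red-free DMEM with 10% charcoal-stripped FBS, plated in triplicate, transfected 24 h later with pCMV-hERa, 3x-ERE-TATA-Luc and pCMV-b. Test compound (2.5 µM) or DMSO added after transfection; lysed after 24 h. Luciferase normalized to b-galactosidase; reported as ratio of compound RLA to DMSO RLA, mean of three determinations.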

MCF7 [4] = experiment: Cell viability of estrogen receptor positive MCF7 cells at 5 uM after 48 hrs by MTT assay relative to DMSO; format: functional, Homo sapiens; outline: as §1
MDA-MB-231 = experiment: Cell viability of estrogen receptor negative MDA-MB-231 cells at 5 uM after 48 hrs by MTT assay relative to DMSO; format: functional, Homo sapiens; outline: as §1
[5] = target: T2, Progesterone receptor (Homo sapiens) (UniProt P06401); experiment: Antagonist activity at human PR in T47D cells assessed as MMTV-driven transactivation at 5 uM by luciferase reporter assay relative to progesterone; format: functional, cell-based; set-up: scale not given: the % may be the effect or the level left
T2 sequence (whole entry): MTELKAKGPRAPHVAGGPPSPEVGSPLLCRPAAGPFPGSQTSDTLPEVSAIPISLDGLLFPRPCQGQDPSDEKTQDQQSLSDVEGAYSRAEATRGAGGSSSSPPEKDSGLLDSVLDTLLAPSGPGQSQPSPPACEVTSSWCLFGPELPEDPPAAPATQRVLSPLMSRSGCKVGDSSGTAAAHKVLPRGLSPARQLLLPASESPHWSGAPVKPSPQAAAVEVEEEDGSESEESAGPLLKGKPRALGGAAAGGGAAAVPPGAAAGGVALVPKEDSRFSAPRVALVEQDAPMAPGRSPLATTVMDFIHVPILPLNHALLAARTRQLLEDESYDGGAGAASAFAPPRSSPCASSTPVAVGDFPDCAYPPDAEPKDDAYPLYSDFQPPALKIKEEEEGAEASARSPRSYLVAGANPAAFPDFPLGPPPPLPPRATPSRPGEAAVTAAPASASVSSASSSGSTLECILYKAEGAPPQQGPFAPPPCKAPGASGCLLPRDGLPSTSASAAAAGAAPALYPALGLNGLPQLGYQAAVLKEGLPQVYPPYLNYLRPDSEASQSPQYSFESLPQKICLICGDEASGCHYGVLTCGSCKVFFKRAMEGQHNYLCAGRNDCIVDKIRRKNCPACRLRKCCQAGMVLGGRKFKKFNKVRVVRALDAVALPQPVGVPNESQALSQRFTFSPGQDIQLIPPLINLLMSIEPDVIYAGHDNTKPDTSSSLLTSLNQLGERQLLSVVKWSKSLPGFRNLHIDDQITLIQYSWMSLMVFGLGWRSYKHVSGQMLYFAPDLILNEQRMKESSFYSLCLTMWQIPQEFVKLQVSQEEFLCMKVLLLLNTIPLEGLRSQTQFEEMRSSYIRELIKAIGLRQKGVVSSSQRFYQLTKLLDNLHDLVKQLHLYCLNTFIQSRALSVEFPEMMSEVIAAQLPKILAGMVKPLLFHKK
Outline: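 T47D cells in phenol red-free RPMI + 10% charcoal-stripped FBS, 3 × 10⁵ cells/well in triplicate. After 24 h, transfected with pCMV-hPR, pMMTV-Luc reporter and pCMV-β normaliser. Treated for 24 h in the presence of 1 nM progesterone. MMTV-driven luciferase measured on lysate and normalised to β-galactosidase luminescence.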

[6] = target: T1, Estrogen receptor (Homo sapiens); experiment: Agonist activity at human ERalpha in T47D cells assessed as enhancement of AP1-driven transactivation at 5 uM by luciferase reporter assay relative to DMSO; format: functional, cell-based
Outline: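 T47D cells grown in RPMI 1640 + 10% FBS, plated in triplicate at 3 × 10⁵ cells/well in phenol red-free RPMI + 10% charcoal-stripped FBS. After 24 h, transfected with pCMV-hERa, AP1-Luc reporter and pCMV-β (β-gal normalisation). Compound at 5 µM or DMSO for 24 h. Luciferase read and normalised to β-gal. Result expressed as RLA of compound/RLA of DMSO.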

SMILES | relative binding affinity (RBA) [1] | Activity (MCF7 [2]) | further results
CCCCCCCCNC(=O)CCCCCCCCCCOC[C@@H]1Cc2ccccc2CN1C(=O)c1cccc(F)c1 | 0.177 | inactive | –
CCCCNC(=O)CCCCCCCCCCOC[C@@H]1Cc2ccccc2CN1C(=O)c1ccccc1F | 0.225 | inactive | –
CCCCNC(=O)CCCCCCCCCCOC[C@@H]1Cc2ccccc2CN1C(=O)c1ccc(C)cc1 | 0.132 | inactive | Activity [3]: Active
CCCCNC(=O)CCCCCCCCCCOC[C@@H]1Cc2ccccc2CN1C(=O)Cc1cccc(F)c1 | 0.267 | inactive | Activity [3]: Active
CCCCNC(=O)CCCCCCCCCCOC[C@@H]1Cc2ccccc2CN1C(=O)c1cccc(C)c1 | 0.156 | inactive | Activity [3]: Active
CCCCNC(=O)CCCCCCCCCCOC[C@@H]1Cc2ccccc2CN1C(=O)c1ccc(OC)cc1 | 0.14 | inactive | –
CCCCNC(=O)CCCCCCCCCCOC[C@@H]1Cc2ccccc2CN1C(=O)c1cccc(OC)c1 | 0.192 | inactive | –
CC/C(=C(\c1ccccc1)c1ccc(OCCN(C)C)cc1)c1ccccc1 [TAMOXIFEN] | – | inactive | Activity (MCF7 [4]): 0.43; Activity (MDA-MB-231): 0.65
CCCCNC(=O)CCCCCCCCCCOC[C@@H]1Cc2ccccc2CN1C(=O)c1ccc(F)cc1 | 0.264 | inactive | –
C[C@]12CC[C@@H]3c4ccc(O)cc4C[C@@H](CCCCCCCCC[S+]([O-])CCCC(F)(F)C(F)(F)F)[C@H]3[C@@H]1CC[C@@H]2O (stereo not given in full) | – | – | Activity [5]: 48%
CCCCNC(=O)CCCCCCCCCCOC[C@@H]1Cc2ccccc2CN1C(=O)c1ccc(O)cc1 | 1.79 | inactive | –
CCCCNC(=O)CCCCCCCCCCOC[C@@H]1Cc2ccccc2CN1C(=O)c1cccc(Cl)c1 | 0.156 | inactive | Activity [6]: Active; Activity [5]: 54%
CCCCNC(=O)CCCCCCCCCCOC[C@@H]1Cc2ccccc2CN1C(=O)c1cccc(O)c1 | 5 | inactive | Activity (MCF7 [4]): 0.48; Activity (MDA-MB-231; Homo sapiens): inactive
CCCCNC(=O)CCCCCCCCCCOC[C@@H]1Cc2ccccc2CN1C(=O)c1cccc(F)c1 | 0.287 | inactive | –
